In ChEMBL document CHEMBL4732237, “Discovery of 4-alkoxy-2-aryl-6,7-dimethoxyquinolines as a new class of topoisomerase I inhibitors endowed with potent in vitro anticancer activity” (2021):

What follows are molecules tested on HCT-15 (assay: Growth inhibition of human HCT-15 cells incubated for 48 hrs by sulforhodamine B assay). Settings: not given.
Type: functional
How it was run: (§1)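 NCI five-dose screen covering 0.01–100 µM, prepared as 10-fold or ½-log dilutions from DMSO stock. Cells in RPMI 1640 with 5% FBS were exposed for 48 h at 37 °C after 24 h preincubation. Adherent cells were fixed with TCA (final 10%) and suspension cells were settled before fixing. Stain was SRB, read at 515 nm. GI50 = 50% reduction in net protein increase versus control, with Tz taken at drug addition.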

Structure (SMILES) | GI50
COc1cc2nc(-c3ccc(C(F)(F)F)cc3)cc(OCCCN3CCCC3)c2cc1OC | 416 nM
COc1cc2nc(-c3ccc(Cl)cc3)cc(OCCCN3CCC(O)CC3)c2cc1OC | 763 nM

The molecules below were run on SR (assay: Growth inhibition of human SR cells incubated for 48 hrs by sulforhodamine B assay). Settings: not given.
Type: functional
How it was run: (§2)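 NCI five-dose screen (0.01–100 µM; five concentrations plus control). Cells grown in RPMI 1640/5% FBS/2 mM L-glutamine and preincubated 24 h, with time-zero plates TCA-fixed. Drug exposure 48 h at 37 °C, followed by SRB protein staining and reading at 515 nm. GI50 is the concentration at [(Ti-Tz)/(C-Tz)]×100 = 50.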

Structure (SMILES) | GI50
COc1cc2nc(-c3ccc(C(F)(F)F)cc3)cc(OCCCN3CCCC3)c2cc1OC | 133 nM
COc1cc2nc(-c3ccc(Cl)cc3)cc(OCCCN3CCC(O)CC3)c2cc1OC | 373 nM

Each molecule was assayed on U-251 (assay: Growth inhibition of human U-251 cells at 10 uM incubated for 48 hrs by sulforhodamine B assay relative to control). Settings: read-out: GI.
Type: functional
How it was run: (§3)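 NCI one-dose screen across a 59-line panel. Cells were grown in RPMI 1640 with 5% FBS and 2 mM L-glutamine, plated and pre-incubated 24 h, then exposed to drug for 48 h at 37 °C, 5% CO2. Adherent cells were fixed with cold TCA (10% final), stained with 0.4% SRB in 1% acetic acid and read at 515 nm. Result is percent growth relative to no-drug control and time-zero cell count.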

Structure (SMILES) | inhibition of growth at 10 µM
COc1cc2nc(-c3ccc(Cl)cc3)cc(OCCCN3CCC(O)CC3)c2cc1OC | 62%

These molecules were tested on SK-OV-3 (assay: Growth inhibition of human SK-OV-3 cells at 10 uM incubated for 48 hrs by sulforhodamine B assay relative to control). Settings: read-out: GI.
Type: functional
How it was run: (§4)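 NCI one-dose screen. Cells grown in RPMI 1640 with 5% FBS and 2 mM L-glutamine, plated and incubated 24 h at 37 °C, 5% CO2. DMSO-dissolved drug added, then 48 h further incubation. Adherent cells fixed with cold TCA, suspension cells fixed after settling. Stained with 0.4% SRB, absorbance read at 515 nm. Reported as percent growth relative to no-drug control and time-zero cell number.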

Structure (SMILES) | inhibition of growth at 10 µM
COc1cc2nc(-c3ccc(Cl)cc3)cc(OCCCN3CCC(O)CC3)c2cc1OC | 62%

Each molecule was assayed on MDA-MB-435 (assay: Growth inhibition of human MDA-MB-435 cells incubated for 48 hrs by sulforhodamine B assay). Settings: not given.
Type: functional
How it was run: as §1

Structure (SMILES) | GI50
COc1cc2nc(-c3ccc(C(F)(F)F)cc3)cc(OCCCN3CCCC3)c2cc1OC | 709 nM
COc1cc2nc(-c3ccc(Cl)cc3)cc(OCCCN3CCC(O)CC3)c2cc1OC | 2050 nM

Each molecule was assayed on IGROV-1 (assay: Growth inhibition of human IGROV-1 cells at 10 uM incubated for 48 hrs by sulforhodamine B assay relative to control). Settings: read-out: GI.
Type: functional
How it was run: (§5)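 NCI-60 single-dose screen. Cells were grown in RPMI 1640 with 5% FBS and 2 mM L-glutamine and plated 24 h before drug addition. Compound was added at one concentration in DMSO-derived medium and incubated for 48 h at 37 °C in 5% CO2. Read-out was SRB protein stain at 515 nm. Result is percent growth versus the no-drug control and the time-zero cell count; values below 0 indicate lethality.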

Structure (SMILES) | inhibition of growth at 10 µM
COc1cc2nc(-c3ccc(Cl)cc3)cc(OCCCN3CCC(O)CC3)c2cc1OC | 62%

The molecules below were run on M14 (assay: Growth inhibition of human M14 cells at 10 uM incubated for 48 hrs by sulforhodamine B assay relative to control). Settings: read-out: GI.
Type: functional
How it was run: as §5

Structure (SMILES) | inhibition of growth at 10 µM
COc1cc2nc(-c3ccc(Cl)cc3)cc(OCCCN3CCC(O)CC3)c2cc1OC | 62%

Each molecule was assayed on MCF7 (assay: Growth inhibition of human MCF7 cells at 10 uM incubated for 48 hrs by sulforhodamine B assay relative to control). Settings: read-out: GI.
Type: functional
How it was run: as §5

Structure (SMILES) | inhibition of growth at 10 µM
COc1cc2nc(-c3ccc(Cl)cc3)cc(OCCCN3CCC(O)CC3)c2cc1OC | 62%

These molecules were tested against T1, DNA topoisomerase 1 (Homo sapiens) (UniProt P11387) (assay: Inhibition of recombinant human TOPO1 assessed as TOP1-DNA cleavage complexes at 1 uM using 3'-[32-P]-117 labeled bp DNA as substrate incubated for 30 mins by SDS-PAGE analysis relative to control). Settings: not given.
T1 sequence (whole entry): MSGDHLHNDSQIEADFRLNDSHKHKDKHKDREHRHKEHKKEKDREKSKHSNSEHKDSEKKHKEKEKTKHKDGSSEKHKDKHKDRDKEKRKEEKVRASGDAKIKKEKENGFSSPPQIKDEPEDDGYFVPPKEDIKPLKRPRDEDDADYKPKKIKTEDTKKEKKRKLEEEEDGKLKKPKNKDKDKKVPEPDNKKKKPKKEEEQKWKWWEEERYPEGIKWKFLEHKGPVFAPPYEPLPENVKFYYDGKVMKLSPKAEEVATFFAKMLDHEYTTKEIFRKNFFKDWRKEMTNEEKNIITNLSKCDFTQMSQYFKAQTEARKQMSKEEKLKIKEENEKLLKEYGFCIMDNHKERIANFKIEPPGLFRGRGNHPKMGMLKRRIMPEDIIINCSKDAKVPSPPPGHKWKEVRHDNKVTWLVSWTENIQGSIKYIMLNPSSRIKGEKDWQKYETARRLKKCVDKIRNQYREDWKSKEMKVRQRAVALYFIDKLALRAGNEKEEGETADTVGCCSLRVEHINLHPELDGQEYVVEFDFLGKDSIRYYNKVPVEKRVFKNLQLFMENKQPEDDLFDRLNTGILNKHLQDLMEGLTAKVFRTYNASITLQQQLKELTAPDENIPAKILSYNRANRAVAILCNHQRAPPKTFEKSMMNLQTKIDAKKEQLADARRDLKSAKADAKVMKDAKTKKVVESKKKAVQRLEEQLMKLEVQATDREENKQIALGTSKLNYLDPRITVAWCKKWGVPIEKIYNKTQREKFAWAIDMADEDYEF

Structure (SMILES) | inhibition
COc1cc2nc(-c3ccc(C(F)(F)F)cc3)cc(OCCCN3CCCC3)c2cc1OC | 0%
COc1cc2nc(-c3ccc(Cl)cc3)cc(OCCCN3CCC(O)CC3)c2cc1OC | 20%

What follows are molecules tested on MDA-MB-231 (assay: Growth inhibition of human MDA-MB-231 cells at 10 uM incubated for 48 hrs by sulforhodamine B assay relative to control). Settings: read-out: GI.
Type: functional
How it was run: as §5

Structure (SMILES) | inhibition of growth at 10 µM
COc1cc2nc(-c3ccc(Cl)cc3)cc(OCCCN3CCC(O)CC3)c2cc1OC | 62%

What follows are molecules tested on COLO 205 (assay: Growth inhibition of human COLO 205 cells at 10 uM incubated for 48 hrs by sulforhodamine B assay relative to control). Settings: read-out: GI.
Type: functional
How it was run: as §5

Structure (SMILES) | inhibition of growth at 10 µM
COc1cc2nc(-c3ccc(Cl)cc3)cc(OCCCN3CCC(O)CC3)c2cc1OC | 62%

Each molecule was assayed on MOLT-4 (assay: Growth inhibition of human MOLT-4 cells at 10 uM incubated for 48 hrs by sulforhodamine B assay relative to control). Settings: read-out: GI.
Type: functional
How it was run: as §4

Structure (SMILES) | inhibition of growth at 10 µM
COc1cc2nc(-c3ccc(Cl)cc3)cc(OCCCN3CCC(O)CC3)c2cc1OC | 62%

The molecules below were run on SF-295 (assay: Growth inhibition of human SF-295 cells at 10 uM incubated for 48 hrs by sulforhodamine B assay relative to control). Settings: read-out: GI.
Type: functional
How it was run: as §4

Structure (SMILES) | inhibition of growth at 10 µM
COc1cc2nc(-c3ccc(Cl)cc3)cc(OCCCN3CCC(O)CC3)c2cc1OC | 62%

What follows are molecules tested on NCI-H226 (assay: Growth inhibition of human NCI-H226 cells at 10 uM incubated for 48 hrs by sulforhodamine B assay relative to control). Settings: read-out: GI.
Type: functional
How it was run: as §4

Structure (SMILES) | inhibition of growth at 10 µM
COc1cc2nc(-c3ccc(Cl)cc3)cc(OCCCN3CCC(O)CC3)c2cc1OC | 62%

Each molecule was assayed on NCI-H522 (assay: Growth inhibition of human NCI-H522 cells incubated for 48 hrs by sulforhodamine B assay). Settings: not given.
Type: functional
How it was run: as §2

Structure (SMILES) | GI50
COc1cc2nc(-c3ccc(C(F)(F)F)cc3)cc(OCCCN3CCCC3)c2cc1OC | 1740 nM
COc1cc2nc(-c3ccc(Cl)cc3)cc(OCCCN3CCC(O)CC3)c2cc1OC | 2190 nM

These molecules were tested on K562 (assay: Growth inhibition of human K562 cells incubated for 48 hrs by sulforhodamine B assay). Settings: not given.
Type: functional
How it was run: as §1

Structure (SMILES) | GI50
COc1cc2nc(-c3ccc(C(F)(F)F)cc3)cc(OCCCN3CCCC3)c2cc1OC | 475 nM
COc1cc2nc(-c3ccc(Cl)cc3)cc(OCCCN3CCC(O)CC3)c2cc1OC | 1630 nM

Each molecule was assayed on UO-31 (assay: Growth inhibition of human UO-31 cells at 10 uM incubated for 48 hrs by sulforhodamine B assay relative to control). Settings: read-out: GI.
Type: functional
How it was run: as §3

Structure (SMILES) | inhibition of growth at 10 µM
COc1cc2nc(-c3ccc(Cl)cc3)cc(OCCCN3CCC(O)CC3)c2cc1OC | 62%

Each molecule was assayed on A498 (assay: Growth inhibition of human A498 cells at 10 uM incubated for 48 hrs by sulforhodamine B assay relative to control). Settings: read-out: GI.
Type: functional
How it was run: as §3

Structure (SMILES) | inhibition of growth at 10 µM
COc1cc2nc(-c3ccc(Cl)cc3)cc(OCCCN3CCC(O)CC3)c2cc1OC | 62%

These molecules were tested on HOP-62 (assay: Growth inhibition of human HOP-62 cells incubated for 48 hrs by sulforhodamine B assay). Settings: not given.
Type: functional
How it was run: as §1

Structure (SMILES) | GI50
COc1cc2nc(-c3ccc(C(F)(F)F)cc3)cc(OCCCN3CCCC3)c2cc1OC | 1030 nM
COc1cc2nc(-c3ccc(Cl)cc3)cc(OCCCN3CCC(O)CC3)c2cc1OC | 1980 nM

These molecules were tested on RXF 393 (assay: Growth inhibition of human RXF 393 cells at 10 uM incubated for 48 hrs by sulforhodamine B assay relative to control). Settings: read-out: GI.
Type: functional
How it was run: as §4

Structure (SMILES) | inhibition of growth at 10 µM
COc1cc2nc(-c3ccc(Cl)cc3)cc(OCCCN3CCC(O)CC3)c2cc1OC | 62%

Each molecule was assayed on NCI-H23 (assay: Growth inhibition of human NCI-H23 cells incubated for 48 hrs by sulforhodamine B assay). Settings: not given.
Type: functional
How it was run: as §2

Structure (SMILES) | GI50
COc1cc2nc(-c3ccc(C(F)(F)F)cc3)cc(OCCCN3CCCC3)c2cc1OC | 1910 nM
COc1cc2nc(-c3ccc(Cl)cc3)cc(OCCCN3CCC(O)CC3)c2cc1OC | 2830 nM

The molecules below were run on SK-MEL-2 (assay: Growth inhibition of human SK-MEL-2 cells incubated for 48 hrs by sulforhodamine B assay). Settings: not given.
Type: functional
How it was run: as §2

Structure (SMILES) | GI50
COc1cc2nc(-c3ccc(C(F)(F)F)cc3)cc(OCCCN3CCCC3)c2cc1OC | 1930 nM
COc1cc2nc(-c3ccc(Cl)cc3)cc(OCCCN3CCC(O)CC3)c2cc1OC | 2070 nM

These molecules were tested on MCF7 (assay: Growth inhibition of human MCF7 cells incubated for 48 hrs by sulforhodamine B assay). Settings: not given.
Type: functional
How it was run: as §1

Structure (SMILES) | GI50
COc1cc2nc(-c3ccc(C(F)(F)F)cc3)cc(OCCCN3CCCC3)c2cc1OC | 976 nM
COc1cc2nc(-c3ccc(Cl)cc3)cc(OCCCN3CCC(O)CC3)c2cc1OC | 1600 nM
